An excerpt weighted towards active compounds, which were near 3% of everything screened.
5HT1a ag = activates the human 5-HT1a serotonin receptor; P08908; CHO 5-HT1a Ga15 NFAT-bla reporter, FRET ratio; 0% basal, 100% maximal reference agonist; activation, % at 10 µM; hit rate 0.56% among 65,000; AID 567;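 active = activation above the screen-wide mean activation plus 3 SD, cut at about 19% in these data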;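 note: 0% = DMSO wells and 100% = 5-CT at EC100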
HTR1E antagonist = antagonists of human 5-HT1E serotonin receptor. P28566. CHO 5-HT1E Ga15 NFAT-bla reporter, FRET, antagonist. inhibition, % at 6 µM. hit rate 0.99% among 65,000;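 active = inhibition above a set limit, the mean inhibition across every tested compound plus 3 SD, cut at about 29% in these data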;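 note: signal is the 460 over 535 nm emission ratio of beta-lactamase substrate; 0% = agonist plus DMSO wells and 100% = wells without agonist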
Target sequence (P28566 whole entry, looked up): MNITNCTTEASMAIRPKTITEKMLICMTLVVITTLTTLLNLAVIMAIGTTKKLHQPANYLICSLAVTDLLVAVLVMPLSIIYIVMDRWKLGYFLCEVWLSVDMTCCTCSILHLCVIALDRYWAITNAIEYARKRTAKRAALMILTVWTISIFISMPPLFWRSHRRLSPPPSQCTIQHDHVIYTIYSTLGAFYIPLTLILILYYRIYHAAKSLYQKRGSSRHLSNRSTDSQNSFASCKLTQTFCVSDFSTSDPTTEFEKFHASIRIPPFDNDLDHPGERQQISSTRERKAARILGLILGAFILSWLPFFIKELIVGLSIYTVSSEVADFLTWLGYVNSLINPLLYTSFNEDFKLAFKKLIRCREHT
5HT1E ag = 5-HT1E (human) receptor agonism | P28566 | CHO 5-HT1E Ga15 NFAT-bla reporter, FRET; 0% DMSO wells, 100% control agonist wells | activation, % at 6 µM | hit rate 0.69% among 65,000;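 active = activation above a set limit, the screen-wide mean activation plus 3 SD, cut at about 8.5% in these data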;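 note: 100% = positive control agonist at 1 µM giving full maximal response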
5HT1a antag = blocks the human serotonin 5-HT1a receptor. P08908. CHO 5-HT1a Ga15 NFAT-bla reporter, antagonist mode. inhibition, % at 10 µM. hit rate 0.68% among 62,000. AID 612;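 active = inhibition above the mean of all tested compounds plus 3 SD, cut at about 43% in these data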;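 note: receptor stimulated by 5-CT agonist at 100 nM near EC80; beta-lactamase reporter measured by ratiometric fluorescence of a cleavable substrate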
S1P3 agonist = agonists of human S1P3 receptor; S1P3 NFAT-BLA reporter cells, agonism, FRET ratio; relative to 1 µM S1P, basal subtracted; activation, % at 4.5 µM; hit rate 0.1% among 60,000;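 active = activation above the screen-wide mean plus 3 SD, cut at about 4.5% in these data, passing the limit was not always enough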
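Assay system: CHO cells stably expressing human S1P3, Gα16 and NFAT-β-lactamase reporter. Timing: overnight plating, 4 h compound 37 °C, 2 h substrate RT. Signal: β-lactamase FRET emission ratio 460/535 nm. Measure: percent activation versus median 1 µM S1P response, basal-subtracted, per plate. Repeats: primary screen single test, confirmation screen in triplicate.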
S1P1 ag-PAM = agonists and agonism potentiators of human S1P1 receptor | S1P1 CRE-bla cells, forskolin, beta-lactamase FRET, potentiator mode; S1P1 agonist co-added at EC20, 2 nM; 100% = saturating reference agonist, 0% = basal | P21453 | hit rate 0.57% among 56,000 | activation, % at 9.5 µM;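 active = activation above a cutoff set at the mean activation of all tested compounds plus 3 SD, cut at about 54% in these data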;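 note: forskolin at 4 µM as EC80 and the EC20 agonist is SEW2871; 100% = SEW2871 at its EC100 plus forskolin at EC80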
* hit, by the source's call; . = no result given.

SMILES | 5HT1a ag | HTR1E antagonist | 5HT1E ag | 5HT1a antag | S1P3 agonist | S1P1 ag-PAM
O=C(OCC(=O)N1CCN(C(=O)COC(=O)c2ccncc2)CC1)c1ccncc1 | -2 | -3 | 0 | 0 | 1 | 7
COc1ccc(N2CCN(C(c3cccc(OC)c3OC)c3nnnn3C3CCCC3)CC2)cc1 (stereo not drawn) | -1 | 4 | 0 | 44* | 0 | 0
CN(C)CCOC(=O)CCc1ccccc1 | -6 | -4 | 0 | -28 | -1 | -5
CCN1CCN(C(c2cccs2)C(C)NC(=O)C(C)C)CC1 (stereo not drawn) | -1 | 4 | 0 | 1 | -2 | 12
Cc1ccc(-n2c(SCc3cn4ccsc4n3)nc3ccccc3c2=O)cc1 | 3 | 43* | 0 | 17 | 1 | 20
CC(C)OCCCNc1nc2c([nH]1)c(=O)n(C)c(=O)n2C | -1 | -15 | 1 | -6 | 0 | -21
CCCSc1nc(N)c(C#N)c(-c2ccc(C)cc2)c1C#N | 1 | 1 | 0 | -23 | -1 | 8
O=S(=O)(Nc1ccc2c(c1)OCCO2)c1ccc2oc3ccccc3c2c1 | -1 | 5 | 0 | 17 | 0 | 72*
O=C(NC(=O)N1CCN(c2cccc(Cl)c2)CC1)c1ccccc1 | 3 | 8 | 14* | 12 | -1 | 21
CN(C)S(=O)(=O)N1CCC(c2ccc(F)cc2)C(COc2ccc3c(c2)OCO3)C1 (stereo not drawn) | -1 | 9 | -1 | 47* | -2 | -12
CCCOc1cccc(NC(=O)c2cc(C)oc2C)c1 | -3 | 12 | 0 | 21 | -2 | 6
Cc1ccc(C)c(NC(=O)c2ccc3c(c2)N(Cc2ccc(F)cc2)C(=O)CS3=O)c1 (stereo not drawn) | 47* | 4 | 0 | 4 | 0 | -28
O=C(NCCN1CCCCCC1)c1ccc(N2CCCC2=O)cc1 | -5 | -3 | 0 | -4 | 1 | -14
O=C(CSc1c2c(nc3ccc(Cl)cc13)CCCC2)N1CCN(C(=O)c2ccco2)CC1 | -1 | 17 | 1 | 34 | -1 | -3
Cc1c(C(=O)NCc2cccnc2)oc2ccccc12 | -1 | 33* | 0 | -10 | -1 | -3
Cc1cc(=O)oc(C)c1C(=O)NCCCN1CCN(c2ccccc2F)CC1 | 1 | 24 | 28* | 77* | . | .
Cn1c(=O)cc(SCC(=O)NCCCN2CCN(c3ccccc3F)CC2)c2ccccc21 | 14 | -3 | 1 | 60* | -1 | 8
CCCn1nc(NS(=O)(=O)c2ccccc2)c2cc3ccccc3nc21 | 24* | -1 | 2 | 0 | -1 | 19
O=C(Nc1ccc(N2CCOCC2)cc1)Nc1ccc2nc(-c3ccco3)c(-c3ccco3)nc2c1 | -1 | 67* | 0 | 40 | 0 | .
COC(=O)c1ccc(-n2c(C)cc(/C=N/n3cnnc3)c2C)cc1 | -2 | 2 | 19* | 2 | -2 | 18
O=C(CSc1nccn1-c1ccc(F)cc1)Nc1ccc2c(c1)OCO2 | -1 | 1 | 14* | 12 | -1 | 9
O=C(COC(=O)c1ccco1)NCc1ccco1 | -2 | 6 | 0 | 8 | -1 | 1
O=C(Nc1ccc(N2CCN(C(=O)c3ccco3)CC2)c(Cl)c1)c1cc2ccccc2o1 | 4 | 38* | 3 | 27 | -2 | .
c1coc(CNC2CCCCCCC2)c1 | 42* | 13 | -1 | 5 | 0 | 2
Cc1cc(C(F)(F)F)nn1CCCNC(=O)c1cnccn1 | -2 | 9 | -1 | 7 | 0 | -16
SMILES | 5HT1a ag | HTR1E antagonist | 5HT1E ag | 5HT1a antag | S1P3 agonist | S1P1 ag-PAM
C=CCn1c(Cc2csc(N)n2)nnc1SCc1ccc(C(=O)OC)cc1 | 0 | -2 | -2 | -9 | 0 | .
O=C(CSCc1ccccc1)N1CCN(Cc2ccc3c(c2)OCO3)CC1 | 1 | -8 | 1 | -9 | 0 | 0
Cc1ccc(-c2nc3cc(N)ccc3o2)cc1 | -1 | 9 | 0 | 14 | -1 | -18
CC(C)Cn1c(=O)c(C(=O)Nc2ccccc2S(N)(=O)=O)c(O)c2ccccc21 | -2 | -3 | 0 | -26 | -2 | 120*
O=c1[nH]cnc2cc(-c3ccccc3)sc12 | -1 | 8 | 0 | . | -3 | 10
COc1cccc(C2=CC(c3ccccc3)n3nnnc3N2)c1 (stereo not drawn) | -2 | 12 | -1 | . | -5 | 19
CCOC(=O)c1c(C)nc(-c2ccccc2)nc1NC(=O)CC | -1 | -7 | 68* | 17 | 0 | 10
Nc1nc(CN2CCN(c3ccccn3)CC2)nc(Nc2ccc(Cl)cc2)n1 | -3 | 2 | 1 | -7 | -2 | 10
Clc1ccc(-c2nc3nc4ccccc4nc3n2Cc2ccco2)cc1 | -3 | 14 | 0 | 22 | 1 | 80*
COc1cc2c(cc1OC)-c1cc(OCc3cccnc3)nc(=O)n1CC2 | 1 | 24 | 0 | 0 | 0 | -19
CC(=O)NC(Cc1ccc(F)cc1)C(=O)N1CCN(C(=O)NCc2ccccc2)CC1 (stereo not drawn) | -1 | 1 | -1 | -3 | 0 | 4
FC(F)(F)c1cccnc1N1CCN(c2ncnc3nc[nH]c23)CC1 | 1 | 5 | 1 | -8 | -1 | 8
CCOC(=O)N1CCC(Nc2c(NCCCN(CC)c3cccc(C)c3)c(=O)c2=O)CC1 | -2 | -8 | 22* | -16 | -1 | -8
COc1cccc(C(=O)Nc2ccc3nc(N4CCN(c5ncccn5)CC4)cc(C)c3c2)c1OC | 4 | 30* | 1 | 24 | . | .
CCOc1cc(-c2nc(-c3ccncc3)no2)cc(OCC)c1OCC | 1 | -18 | 0 | -3 | 0 | -5
O=C1c2ccccc2C(Nc2ccc(S(=O)(=O)N3CCCCCC3)cc2)N1Cc1ccco1 (stereo not drawn) | 44* | 5 | 0 | 13 | -1 | 23
O=C(Nc1ccc2oc(-c3ccccc3Cl)nc2c1)c1cncc(Br)c1 | 64* | 2 | 0 | -8 | 0 | -16
Cc1csc(NC(=O)C2CCCN(S(=O)(=O)c3ccc(Br)s3)C2)n1 (stereo not drawn) | 0 | -1 | -1 | 10 | . | .
CC(C)c1nc2sc3c(NCc4ccco4)ncnc3c2c2c1COC(C)(C)C2 | 9 | 56* | 0 | 18 | . | .

Screening results as filed in PubChem BioAssay.
